Experimental findings from ChEMBL document CHEMBL3259539, “A fragment-based method to discover irreversible covalent inhibitors of cysteine proteases” (J Med Chem, 2014) are described below.

Activity calls are given as the source filed them. No cut-off for these calls is given here.

Assay [1] concerns the target T1, Papain (Carica papaya) (UniProt P00784).
T1 sequence (whole entry): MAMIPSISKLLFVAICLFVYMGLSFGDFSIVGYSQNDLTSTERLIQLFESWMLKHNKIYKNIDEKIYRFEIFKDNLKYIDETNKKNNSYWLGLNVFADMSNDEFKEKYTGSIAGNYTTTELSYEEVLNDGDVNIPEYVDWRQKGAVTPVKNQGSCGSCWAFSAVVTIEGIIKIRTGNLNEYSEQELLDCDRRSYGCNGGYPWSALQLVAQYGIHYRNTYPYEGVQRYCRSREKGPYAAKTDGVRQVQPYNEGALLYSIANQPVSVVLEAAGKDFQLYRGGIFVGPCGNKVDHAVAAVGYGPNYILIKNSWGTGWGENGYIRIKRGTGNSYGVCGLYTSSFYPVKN
The assay can be described thus: Ratio of Kinact to Ki for papain by second-order papain inhibition plot. The method, boiled down: (§1)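 Papain preactivated with 1 mM DTT for 30 min, then 3.84 μM preincubated up to 1 h with varying inhibitor in 50 mM Na3PO4/2 mM EDTA pH 6.2:acetonitrile (4:1). Aliquots taken every 10 min into 400 μM Cbz-Gly-ONp; p-nitrophenol absorbance followed, in duplicate. kobs from ln(% activity) vs time slopes; kinact/KI from kobs vs [I] slope (Kitz–Wilson).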

The target of assay [2] is T1, Papain (Carica papaya). The assay can be described thus: Irreversible inhibition of papain assessed as binding affinity cysteine after 1 hr incubation at 1 mM by ESI-MS analysis.
Assay [3] addresses T1, Papain (Carica papaya). The assay can be described thus: Irreversible inhibition of papain after 1 hr incubation at 100 uM by ESI-MS analysis in presence of 10 mM glutathione.
The target of assay [4] is T1, Papain (Carica papaya). The assay can be described thus: Inhibition of papain by first-order papain inhibition plot. The method, boiled down: as §1
Assay [5] addresses T1, Papain (Carica papaya). The assay can be described thus: Irreversible inhibition of papain assessed as covalent adducts after 16 to 64 hrs incubation at 100 uM by MS analysis.
For assay [6], the target named is T1, Papain (Carica papaya). Briefly: Irreversible inhibition of papain assessed as binding affinity cysteine after 1 hr incubation at 100 uM by ESI-MS analysis.
The target in assay [7] is T2, Ubiquitin carboxyl-terminal hydrolase 8 (Homo sapiens) (UniProt P40818).
T2 sequence (whole entry): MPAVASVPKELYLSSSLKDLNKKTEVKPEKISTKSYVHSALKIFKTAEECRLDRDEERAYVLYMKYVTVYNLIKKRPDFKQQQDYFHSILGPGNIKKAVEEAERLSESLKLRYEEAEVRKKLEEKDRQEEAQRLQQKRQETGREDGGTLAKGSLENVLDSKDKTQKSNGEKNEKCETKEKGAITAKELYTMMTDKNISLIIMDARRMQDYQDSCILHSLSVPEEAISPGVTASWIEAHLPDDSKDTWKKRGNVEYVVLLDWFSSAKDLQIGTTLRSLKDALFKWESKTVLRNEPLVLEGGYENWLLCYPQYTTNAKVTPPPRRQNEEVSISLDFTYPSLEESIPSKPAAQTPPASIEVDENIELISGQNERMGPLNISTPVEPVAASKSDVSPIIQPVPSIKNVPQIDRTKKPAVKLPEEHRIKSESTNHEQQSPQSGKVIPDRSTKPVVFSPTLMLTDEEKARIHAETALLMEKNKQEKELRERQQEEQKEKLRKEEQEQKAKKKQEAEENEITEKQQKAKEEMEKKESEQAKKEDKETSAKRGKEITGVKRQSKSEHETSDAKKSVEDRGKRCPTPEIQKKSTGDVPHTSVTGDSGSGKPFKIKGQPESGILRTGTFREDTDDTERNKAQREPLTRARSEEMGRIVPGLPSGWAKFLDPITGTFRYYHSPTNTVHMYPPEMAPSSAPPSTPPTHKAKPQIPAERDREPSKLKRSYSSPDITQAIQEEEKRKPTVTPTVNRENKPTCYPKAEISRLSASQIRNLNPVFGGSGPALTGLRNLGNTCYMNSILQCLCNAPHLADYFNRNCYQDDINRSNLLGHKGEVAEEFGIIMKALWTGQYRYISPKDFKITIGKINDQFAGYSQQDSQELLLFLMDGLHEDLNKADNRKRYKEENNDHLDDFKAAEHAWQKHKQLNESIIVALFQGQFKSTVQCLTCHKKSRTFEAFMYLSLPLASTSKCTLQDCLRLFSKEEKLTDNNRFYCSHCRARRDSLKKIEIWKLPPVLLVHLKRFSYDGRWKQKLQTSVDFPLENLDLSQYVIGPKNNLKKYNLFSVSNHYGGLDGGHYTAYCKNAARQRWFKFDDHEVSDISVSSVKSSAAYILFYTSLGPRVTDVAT
The assay can be described thus: Binding affinity to deubiquitinase USP08 (unknown origin) assessed as labeling after 4 hrs incubation. The method, boiled down:
(§2)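 Enzyme at 10 μM (papain; recombinant GST-HRV3C protease; recombinant USP08) in 50 mM HEPES, 150 mM NaCl, 0.1 mM EDTA, pH 7.5, with a 10-fragment mixture at 100 μM each (final) and 1% DMSO. Incubated at 23 °C, 1 h for papain and HRV3C, 4 h for USP08. Gel-filtered, then intact-protein LC/ESI-MS with maximum-entropy deconvolution.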

The target in assay [8] is T1, Papain (Carica papaya). Briefly: Irreversible inhibition of papain after 1 hr incubation at 100 uM by ESI-MS analysis. The method, boiled down:
as §2

For assay [9], the target named is T3, Human rhinovirus A protease (Human rhinovirus sp.) (UniProt Q4U254).
T3 sequence (whole entry): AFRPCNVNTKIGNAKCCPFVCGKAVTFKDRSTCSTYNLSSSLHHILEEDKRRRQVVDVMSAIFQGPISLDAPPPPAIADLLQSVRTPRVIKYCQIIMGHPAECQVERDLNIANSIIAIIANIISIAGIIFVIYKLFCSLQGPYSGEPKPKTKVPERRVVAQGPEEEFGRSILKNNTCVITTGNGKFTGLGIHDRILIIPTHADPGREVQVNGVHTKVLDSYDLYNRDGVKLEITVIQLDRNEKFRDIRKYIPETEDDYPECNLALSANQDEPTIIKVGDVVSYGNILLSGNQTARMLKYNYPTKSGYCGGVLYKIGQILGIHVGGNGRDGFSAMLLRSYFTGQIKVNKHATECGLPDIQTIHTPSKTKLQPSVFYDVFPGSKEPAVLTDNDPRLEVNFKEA
The assay can be described thus: Binding affinity to GST-tagged human rhinovirus 3C protease assessed as labeling after 1 hr. The essentials:
as §2

Turning to `COC(=O)/C=C/CNC(=O)[C@@H](CNC(C)=O)Cc1ccccc1`, the Ratio in [1] is 6.58.
For `COC(=O)/C=C/CNC(=O)C1CCN(C(=O)CC(C)C)CC1`, the inhibition result in [2], in [3], in [4], in assay [5], in assay [6] and in assay [8] was “Active” in each case. Moreover, the Ratio in assay [1] came out at 0.461. Further, in assay [7], the result was inactive.
Take `COC(=O)/C=C/CNC(=O)c1ccc2ccccc2n1`: the Activity in assay [9] worked out at 20%.
Still for that read-out and setting: under `COC(=O)/C=C/CNC(=O)c1csc(-c2cccs2)n1` stands 35%.
Take `COC(=O)/C=C/CNC(=O)c1sc(-c2ccccc2F)nc1C`: the inhibition result in [2], in [3], in assay [4], in [5], in [6] and in [8] was “Active” in each case. Also, the Ratio in [1] is 0.409. Also, the Activity in assay [7] was determined as 30%.
As to `COC(=O)/C=C/CNC(=O)c1ccc(C2CCCO2)s1` (configuration not stated), the Ratio in [1] came out at 0.037.
Turning to `COC(=O)/C=C/CNC(=O)c1ccccc1NC(=O)Nc1ccc(Cl)cc1`, in assay [7], the Activity came out at 30%.
`COC(=O)/C=C/CNC(=O)c1cc(-c2ccc(C)cc2)no1`: the inhibition result in [2], in assay [3], in assay [4], in assay [5], in [6] and in assay [8] was “Active” each time. Moreover, the Ratio in assay [1] came out at 1.23. For the same compound, the result in assay [7] was inactive.
As to `COC(=O)/C=C/CNC(=O)c1cc2cc(Cl)cc(OC)c2o1`, in [9], the Activity amounted to 20%.
With `COC(=O)/C=C/CNC(=O)[C@@H](CNC(C)=O)CC(C)C`, the Ratio in [1] came out at 1.1.
The same measure, in the same setting: the result for `COC(=O)/C=C/CNC(=O)[C@H](CNC(C)=O)Cc1ccccc1` reads 0.386.
